We go through ten compounds from ChEMBL document CHEMBL1122415, “Folate antagonists. 20. Synthesis and antitumor and antimalarial properties of trimetrexate and related 6-[(phenylamino)methyl]-2,4-quinazolinediamines” (1983).

Assay [1] has as its system Mus musculus. Put plainly: Antimalarial effect against trophozoite-induced Plasmodium berghei in mice (Mus musculus) after subcutaneous administration dose of 320 mg/kg. The class given is functional.
The test system of assay [2] is Mus musculus. Briefly: Antimalarial effect against trophozoite-induced Plasmodium berghei in mice (Mus musculus) after subcutaneous administration dose of 40 mg/kg. The class given is functional.
Assay [3] relates to Mus musculus. Briefly: (§1) Antimalarial effect against trophozoite-induced Plasmodium berghei in mice (Mus musculus) after subcutaneous administration dose of 20 mg/kg. Type of assay: functional.
The subject of assay [4] is Mus musculus. Put plainly: Antimalarial effect against trophozoite-induced Plasmodium berghei in mice (Mus musculus) after subcutaneous administration dose of 640 mg/kg. The class given is functional.
Assay [5] concerns Mus musculus. Put plainly: Antimalarial effect against trophozoite-induced Plasmodium berghei in mice (Mus musculus) after subcutaneous administration dose of 160 mg/kg. The class given is functional.
Assay [6] relates to L1210. Briefly: Molar concentration required to reduce the number of L1210 cells by 50% after incubation for 2 days. Type of assay: functional, Mus musculus. As to conditions: read-out: ID50 (the source's name). The procedure, abridged: (§2)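 L1210 leukemia cells in tissue culture exposed to drug for 2 days. ID50 is the molar concentration that reduces L1210 cell number by 50%. Mithramycin is the reference drug.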

For assay [7], the species on record is Mus musculus. Briefly: Daily dose required for 90% parasitaemia in trophozoite induced Plasmodium berghei in 21 mice. Type of assay: functional. The procedure, abridged:
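Oral suppressive test in mice against a normal drug-sensitive P. berghei strain. Drug given continuously in the diet for six consecutive days, with doses as free base equivalent. SD90 is the daily dose (mg/kg) giving 90% suppression of parasitemia versus control mice, estimated graphically on semilog paper.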

For assay [8], the system named is Mus musculus. Briefly: Antimalarial effect against trophozoite-induced Plasmodium berghei in mice (Mus musculus) after subcutaneous administration dose of 10 mg/kg. The class given is functional.
The subject of assay [9] is Plasmodium berghei. Briefly: Antimalarial effect against trophozoite-induced Plasmodium berghei in mice (Mus musculus) at 80 mg/kg subcutaneous dose. Type of assay: functional.
In assay [10] the test system is Mus musculus. Put plainly: Antimalarial effect against trophozoite-induced Plasmodium berghei in mice (Mus musculus) after subcutaneous administration dose of 80 mg/kg; 4 survived after 60 days of post infection. Type of assay: functional.
Assay [11] relates to Plasmodium berghei. Briefly: Antimalarial effect against trophozoite-induced Plasmodium berghei in mice (Mus musculus) at 20 mg/kg subcutaneous dose. Type of assay: functional.
The test system of assay [12] is Plasmodium berghei. Briefly: Antimalarial effect against trophozoite-induced Plasmodium berghei in mice (Mus musculus) at 40 mg/kg subcutaneous dose. The class given is functional.
Assay [13] relates to Mus musculus. Put plainly: Antimalarial effect against trophozoite-induced Plasmodium berghei in mice (Mus musculus) after subcutaneous administration dose of 2.5 mg/kg. The class given is functional.
Assay [14] deals with Mus musculus. The assay is described as §1. The class given is functional. This is another data set of the same source.
Assay [15] deals with L1210. Put plainly: Molar concentration required to reduce the number of L1210 cells by 50% after incubation for 2 days (exp 2. The class given is functional. As to conditions: Mus musculus, L1210, 48 h; read-out: ID50 (the source's name). The method, boiled down: as §2
The test system of assay [16] is Mus musculus. Briefly: Antimalarial effect against trophozoite-induced Plasmodium berghei in mice (Mus musculus) after subcutaneous administration dose of 5 mg/kg. The class given is functional.
Assay [17] relates to Plasmodium berghei. Put plainly: Antimalarial effect against trophozoite-induced Plasmodium berghei in mice (Mus musculus) at 320 mg/kg subcutaneous dose. The class given is functional. As to conditions: 320 mg/kg.
Assay [18] concerns Mus musculus. Put plainly: Antimalarial effect against trophozoite-induced Plasmodium berghei in mice (Mus musculus) after subcutaneous administration dose of 320 mg/kg; 3 survived after 60 days of postinfection. The class given is functional.
The test system of assay [19] is Mus musculus. Put plainly: Antimalarial effect against trophozoite-induced Plasmodium berghei in mice (Mus musculus) after subcutaneous administration dose of 320 mg/kg; 1 survived after 60 days of post infection.
Assay [20] has as its system Plasmodium berghei. Briefly: Antimalarial effect against trophozoite-induced Plasmodium berghei in mice (Mus musculus) at 5 mg/kg subcutaneous dose. The class given is functional.
Assay [21] concerns Plasmodium berghei. Put plainly: Antimalarial effect against trophozoite-induced Plasmodium berghei in mice (Mus musculus) after subcutaneous dose of 10 mg/kg. Type of assay: functional.
Assay [22] has as its system Mus musculus. Briefly: Antimalarial effect against trophozoite-induced Plasmodium berghei in mice (Mus musculus) after subcutaneous administration dose of 160 mg/kg; 4 survived after 60 days of post infection. The class given is functional.
The subject of assay [23] is Mus musculus. Briefly: Antimalarial effect against trophozoite-induced Plasmodium berghei in mice (Mus musculus) after subcutaneous administration dose of 160 mg/kg; 3 survived after 60 days of postinfection. The class given is functional.
Assay [24] concerns Mus musculus. Briefly: Antimalarial effect against trophozoite-induced Plasmodium berghei in mice (Mus musculus) after subcutaneous administration dose of 10 mg/kg; 1 survived after 60 days of post infection. The class given is functional.
Assay [25] concerns Mus musculus. Briefly: Antimalarial effect against trophozoite-induced Plasmodium berghei in mice (Mus musculus) after subcutaneous administration dose of 20 mg/kg; 4 survived after 60 days of postinfection. The class given is functional.
For assay [26], the system named is Mus musculus. Put plainly: Antimalarial effect against trophozoite-induced Plasmodium berghei in mice (Mus musculus) after subcutaneous administration dose of 20 mg/kg; 3 survived after 60 days of post infection. The class given is functional.
For assay [27], the system named is Mus musculus. Briefly: Antimalarial effect against trophozoite-induced Plasmodium berghei in mice (Mus musculus) after subcutaneous administration dose of 160 mg/kg; 4 survived after 60 days. The class given is functional.
The test system of assay [28] is Mus musculus. Put plainly: Antimalarial effect against trophozoite-induced Plasmodium berghei in mice (Mus musculus) after subcutaneous administration dose of 80 mg/kg; 1 survived after 60 days. The class given is functional.
The subject of assay [29] is Mus musculus. Briefly: Antimalarial effect against trophozoite-induced Plasmodium berghei in mice (Mus musculus) after subcutaneous after 60 days. The class given is functional.
Assay [30] deals with Mus musculus. Briefly: Antimalarial effect against trophozoite-induced Plasmodium berghei in mice (Mus musculus) after subcutaneous administration dose of 40 mg/kg; 1 survival after 60 days. The class given is functional.

“And” between values parts separate entries of the source, which are not always exact repeats. Equal values may be shown once.

Turning to `CC(=O)O.Nc1nc(N)c2cc(CNc3cc(Cl)cc(Cl)c3)ccc2n1.O.O`, the “Delta MST” value in the assay with Mus musculus [1] was 12.9 days and 6.9 days; in the assay on Mus musculus [2] it was 0.7 days; in the assay with Mus musculus [3], 0.3 days; in the assay on Mus musculus [4], 13.7 days; with Mus musculus [5], 6.9 days and 4.7 days; in the assay on Mus musculus [8], 0.3 days. Moreover, the IC50 was 120 nM with L1210 [6] (Mus musculus, L1210, 48 h) and 74 nM in the assay on L1210 [6]. This compound also showed an SD90 in the assay filed under Mus musculus [7] of 51 mg/kg/day.

Take `CC(=O)O.COc1cc(NCc2ccc3nc(N)nc(N)c3c2C)cc(OC)c1OC.O`: the “Delta MST” value with Plasmodium berghei [9] was 30.8 days; in the assay with Mus musculus [10] it was 16.3 days and 14.7 days; in the assay with Plasmodium berghei [11] (20 mg/kg), 12 days and 11.5 days and 7.1 days; with Plasmodium berghei [12] it was 14.7 days. The IC50 in the assay on L1210 [6] (Mus musculus, L1210, 48 h) stood at 11 nM; in the assay with L1210 [6], 20 nM. Further, in the assay filed under Mus musculus [7], the SD90 was found to be 0.44 mg/kg/day.

Consider `CC(=O)O.Nc1nc(N)c2c(Cl)c(CNc3ccc(Cl)cc3)ccc2n1.O`, for which the “Delta MST” value in the assay with Mus musculus [3] is 16.9 days; in the assay on Mus musculus [13], 2.7 days; in the assay with Mus musculus [8] (10 mg/kg), 6.9 days and 6.1 days; in the assay on Mus musculus [14], 16.9 days and 17.4 days.

On to `CC(=O)O.Nc1nc(N)c2c(Cl)c(CNc3cccc(Br)c3)ccc2n1.O`, for which the “Delta MST” value with Mus musculus [2] (40 mg/kg) was 11.3 days and 11.5 days and 11.7 days; in the assay with Mus musculus [3] (20 mg/kg), 8.5 days and 8.3 days; with Mus musculus [16], 4.7 days; with Mus musculus [13] it was 1.5 days; in the assay on Mus musculus [8] (10 mg/kg), 7.3 days and 7.5 days and 4.7 days. Moreover, the IC50 worked out at 2.2 nM in the assay on L1210 [15] and 2.1 nM in the assay on L1210 [6] (Mus musculus, L1210, 48 h).

For the compound `CC(=O)O.Nc1nc(N)c2cc(CNc3ccccc3Cl)ccc2n1.O`, the “Delta MST” value is 7.7 days in the assay on Plasmodium berghei [9]; 9.9 days and 8.4 days in the assay on Plasmodium berghei [17]; 8.4 days with Mus musculus [18]; 7.9 days with Mus musculus [19]; 3.1 days and 1.3 days in the assay with Plasmodium berghei [12] (40 mg/kg); 0.7 days in the assay with Plasmodium berghei [20]. The “Delta MST” value in the assay with Plasmodium berghei [21] was found to be 0.7 days. Besides, the IC50 with L1210 [6] (Mus musculus, L1210, 48 h) is 93 nM; in the assay on L1210 [6], 68 nM. The same compound yielded an SD90 in the assay filed under Mus musculus [7] of 8 mg/kg/day.

Take `CC(=O)O.Nc1nc(N)c2cc(CN(N=O)c3ccc(Cl)c(Cl)c3)ccc2n1.O`: the “Delta MST” value with Plasmodium berghei [9] (80 mg/kg) was 12.3 days and 12 days; with Plasmodium berghei [11] (20 mg/kg), 6.7 days and 6.8 days; with Mus musculus [22], 22.8 days; with Plasmodium berghei [12] (40 mg/kg) it was 9.9 days and 9.8 days; in the assay with Mus musculus [23], 28.7 days; in the assay with Plasmodium berghei [20] it was 2 days. Further, in the assay with Plasmodium berghei [21] (10 mg/kg), the “Delta MST” value is 3.7 days and 4 days. Moreover, the IC50 is 40 nM in the assay with L1210 [6] (Mus musculus, L1210, 48 h) and 70 nM with L1210 [6]. In the assay listed under Mus musculus [7], the SD90 turned out to be 0.25 mg/kg/day.

`Cc1c(CN(N=O)c2ccc(Cl)c(Cl)c2)ccc2nc(N)nc(N)c12`: the “Delta MST” value in the assay on Mus musculus [24] is 12 days and 11.9 days; in the assay on Mus musculus [25] it was 21.7 days and 24.9 days; in the assay on Mus musculus [13], 4.1 days; in the assay on Plasmodium berghei [20] (5 mg/kg) it was 9.9 days and 10.5 days. Besides, the IC50 with L1210 [6] (Mus musculus, L1210, 48 h) was 70 nM; in the assay with L1210 [6] it was 100 nM. This compound gave an SD90 in the assay filed under Mus musculus [7] of 1.15 mg/kg/day.

As to `Cc1c(CN(C=O)c2ccc(Cl)c(Cl)c2)ccc2nc(N)nc(N)c12`, the “Delta MST” value was 9.9 days and 9.4 days in the assay with Plasmodium berghei [11] (20 mg/kg); 29.9 days in the assay with Plasmodium berghei [12]; 9.9 days in the assay with Mus musculus [26]; 5.3 days in the assay with Plasmodium berghei [20]; 7.7 days and 5.3 days and 3.9 days with Plasmodium berghei [21] (10 mg/kg). Besides, the IC50 amounted to 21 nM with L1210 [6] (Mus musculus, L1210, 48 h) and 26 nM in the assay on L1210 [6].

Take `Nc1nc(N)c2c(Cl)c(CN(N=O)c3ccc(Cl)c(Cl)c3)ccc2n1`: the “Delta MST” value was 6.1 days and 6.3 days in the assay on Plasmodium berghei [11] (20 mg/kg); 21.9 days in the assay on Mus musculus [27]; 8.1 days with Plasmodium berghei [12]; 13.4 days with Mus musculus [28]; 3.5 days in the assay with Plasmodium berghei [21].

`CC1(C)N=C(N)N=C(N)N1c1ccc(Cl)cc1.Cl` [CHLORCYCLOGUANIL HYDROCHLORIDE]: the “Delta MST” value in the assay with Mus musculus [29] is 21.6 days; with Plasmodium berghei [11], 7.9 days; in the assay on Mus musculus [30] it was 13.4 days; in the assay with Plasmodium berghei [21], 4.9 days.
